Source: ChEMBL document CHEMBL1938268, “Synthesis, characterization and in vitro biological evaluation of some novel diarylsulfonylureas as potential cytotoxic and antimicrobial agents” (Bioorg Med Chem Lett, 2012)
≈ marks a conversion by molar mass, not a printed value.

What was measured:
Bacillus pumilus = assay: Antibacterial activity against Bacillus pumilus NCIM 2327 after 24 hrs by agar well diffusion assay; conditions: NCIM 2327, 24 h
Klebsiella pneumoniae = assay: Antibacterial activity against Klebsiella pneumoniae NCIM 5082 after 24 hrs by agar well diffusion assay; format: functional; conditions: NCIM 5082, 24 h
Summary of the method: (§1)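 Agar well diffusion per NCCLS; NCIM standard strains. Nutrient agar seeded with 0.1 mL bacterial suspension in sterile 0.85% saline at 10⁵ CFU/mL. Plates in triplicate, 37 0.5 °C, 24 h. MIC taken as lowest concentration giving complete growth inhibition.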

Pseudomonas aeruginosa = assay: Antibacterial activity against Pseudomonas aeruginosa NCIM 2036 after 24 hrs by agar well diffusion assay; format: functional; conditions: NCIM 2036, 24 h
Summary of the method: as §1

Micrococcus luteus = assay: Antibacterial activity against Micrococcus luteus NCIM 2155 after 24 hrs by agar well diffusion assay; format: functional; conditions: NCIM 2155, 24 h
Summary of the method: as §1

Aspergillus oryzae = assay: Antifungal activity against Aspergillus oryzae NCIM 643 after 48 hrs by agar well diffusion assay; format: functional; conditions: NCIM 643, 48 h
Summary of the method: (§2)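 Fungal spore suspensions in sterile distilled water set to final 10⁶ CFU/mL; 0.1 mL spread on Potato-Dextrose-Agar. NCCLS agar well diffusion with NCIM standard strains: 6 mm wells given 0.1 mL compound diluted in 1% DMSO, final 16 to 512 µg/mL. Triplicate plates held 48 h at 28 0.2 °C. MIC is lowest concentration fully inhibiting growth.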

Escherichia coli = assay: Antibacterial activity against Escherichia coli NCIM 2065 after 24 hrs by agar well diffusion assay; format: functional; conditions: NCIM 2065, 24 h
Summary of the method: as §1

Aspergillus niger = assay: Antifungal activity against Aspergillus niger NCIM 548 after 48 hrs by agar well diffusion assay; format: functional; conditions: NCIM 548, 48 h
Summary of the method: as §2

[1] = Toxicity against Brine shrimp nauplii after 24 hrs; format: organism-based; conditions: artemia salina, in vivo; read-out: ED50
Summary of the method: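 Artemia salina nauplii hatched 38 h in sterile brine (sea salt 38 g/L, pH 8.5) under aeration; 10 nauplii per vial exposed to graded compound concentrations in 5 mL final volume, 37 °C, 24 h under incandescent light. Survivors counted; percent lethality versus vehicle-treated controls; ED50 from probit analysis; podophyllotoxin positive control.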

Penicillium chrysogenum = assay: Antifungal activity against Penicillium chrysogenum NCIM 738 after 48 hrs by agar well diffusion assay; format: functional; conditions: NCIM 738, 48 h
Summary of the method: as §2

Proteus vulgaris = assay: Antibacterial activity against Proteus vulgaris NCIM 2813 after 24 hrs by agar well diffusion assay; format: functional; conditions: NCIM 2813, 24 h
Summary of the method: as §1

Staphylococcus aureus = assay: Antibacterial activity against Staphylococcus aureus NCIM 2079 after 24 hrs by agar well diffusion assay; format: functional; conditions: NCIM 2079, 24 h
Summary of the method: as §1

Bacillus subtilis = assay: Antibacterial activity against Bacillus subtilis NCIM 2063 after 24 hrs by agar well diffusion assay; format: functional; conditions: NCIM 2063, 24 h
Summary of the method: as §1

Candida albicans = assay: Antifungal activity against Candida albicans NCIM 3102 after 48 hrs by agar well diffusion assay; format: functional; conditions: NCIM 3102, 48 h
Summary of the method: as §2

Row | Structure (SMILES) | MIC (Bacillus pumilus) | MIC (Klebsiella pneumoniae) | MIC (Pseudomonas aeruginosa) | MIC (Micrococcus luteus) | MIC (Aspergillus oryzae) | MIC (Escherichia coli) | MIC (Aspergillus niger) | LC50 at 24 h [1] | MIC (Penicillium chrysogenum) | MIC (Proteus vulgaris) | MIC (Staphylococcus aureus) | MIC (Bacillus subtilis) | MIC (Candida albicans)
1 | Cc1ccc(S(=O)(=O)NC(=O)Nc2ccccc2C(=O)/C=C/c2cccnc2)cc1 | 128 mg/L (≈ 304 µM) | 128 mg/L (≈ 304 µM) | 128 mg/L (≈ 304 µM) | 128 mg/L (≈ 304 µM) | 128 mg/L (≈ 304 µM) | 128 mg/L (≈ 304 µM) | 128 mg/L (≈ 304 µM) | 14.1 mg/L (≈ 33.4 µM) | 128 mg/L (≈ 304 µM) | 128 mg/L (≈ 304 µM) | 128 mg/L (≈ 304 µM) | 128 mg/L (≈ 304 µM) | 128 mg/L (≈ 304 µM)
2 | COc1cc(/C=C/C(=O)c2ccccc2NC(=O)NS(=O)(=O)c2ccc(C)cc2)ccc1O | 64 mg/L (≈ 137 µM) | 128 mg/L (≈ 274 µM) | 64 mg/L (≈ 137 µM) | 128 mg/L (≈ 274 µM) | 128 mg/L (≈ 274 µM) | 64 mg/L (≈ 137 µM) | 128 mg/L (≈ 274 µM) | 17.8 mg/L (≈ 38.2 µM) | 128 mg/L (≈ 274 µM) | 128 mg/L (≈ 274 µM) | 128 mg/L (≈ 274 µM) | 64 mg/L (≈ 137 µM) | 128 mg/L (≈ 274 µM)
3 | Cc1ccc(S(=O)(=O)NC(=O)Nc2ccccc2C(=O)/C=C/c2cccc(O)c2)cc1 | 512 mg/L (≈ 1170 µM) | 512 mg/L (≈ 1170 µM) | 512 mg/L (≈ 1170 µM) | 512 mg/L (≈ 1170 µM) | 512 mg/L (≈ 1170 µM) | 512 mg/L (≈ 1170 µM) | 512 mg/L (≈ 1170 µM) | 39.3 mg/L (≈ 89.9 µM) | 512 mg/L (≈ 1170 µM) | 512 mg/L (≈ 1170 µM) | 512 mg/L (≈ 1170 µM) | 512 mg/L (≈ 1170 µM) | 512 mg/L (≈ 1170 µM)
4 | COc1ccc(/C=C/C(=O)c2ccccc2NC(=O)NS(=O)(=O)c2ccc(C)cc2)c(OC)c1 | 32 mg/L (≈ 66.6 µM) | 128 mg/L (≈ 266 µM) | 32 mg/L (≈ 66.6 µM) | 128 mg/L (≈ 266 µM) | 128 mg/L (≈ 266 µM) | 32 mg/L (≈ 66.6 µM) | 128 mg/L (≈ 266 µM) | 16 mg/L (≈ 33.4 µM) | 128 mg/L (≈ 266 µM) | 128 mg/L (≈ 266 µM) | 32 mg/L (≈ 66.6 µM) | 32 mg/L (≈ 66.6 µM) | 128 mg/L (≈ 266 µM)
5 | Cc1ccc(S(=O)(=O)NC(=O)Nc2ccccc2C(=O)/C=C/c2ccc(O)cc2)cc1 | 128 mg/L (≈ 293 µM) | 128 mg/L (≈ 293 µM) | 256 mg/L (≈ 586 µM) | 128 mg/L (≈ 293 µM) | 128 mg/L (≈ 293 µM) | 128 mg/L (≈ 293 µM) | 128 mg/L (≈ 293 µM) | 24.3 mg/L (≈ 55.7 µM) | 128 mg/L (≈ 293 µM) | 128 mg/L (≈ 293 µM) | 256 mg/L (≈ 586 µM) | 256 mg/L (≈ 586 µM) | 128 mg/L (≈ 293 µM)
6 | Cc1ccc(S(=O)(=O)NC(=O)Nc2ccccc2C(=O)/C=C/C=C/c2ccccc2)cc1 | 128 mg/L (≈ 287 µM) | 256 mg/L (≈ 573 µM) | 128 mg/L (≈ 287 µM) | 256 mg/L (≈ 573 µM) | 256 mg/L (≈ 573 µM) | 128 mg/L (≈ 287 µM) | 256 mg/L (≈ 573 µM) | 18.2 mg/L (≈ 40.8 µM) | 256 mg/L (≈ 573 µM) | 256 mg/L (≈ 573 µM) | 128 mg/L (≈ 287 µM) | 128 mg/L (≈ 287 µM) | 256 mg/L (≈ 573 µM)
7 | C=CCOc1ccc(/C=C/C(=O)c2ccccc2NC(=O)NS(=O)(=O)c2ccc(C)cc2)cc1 | 16 mg/L (≈ 33.6 µM) | 16 mg/L (≈ 33.6 µM) | 16 mg/L (≈ 33.6 µM) | 32 mg/L (≈ 67.1 µM) | 16 mg/L (≈ 33.6 µM) | 32 mg/L (≈ 67.1 µM) | 16 mg/L (≈ 33.6 µM) | 6.11 mg/L (≈ 12.8 µM) | 16 mg/L (≈ 33.6 µM) | 16 mg/L (≈ 33.6 µM) | 16 mg/L (≈ 33.6 µM) | 32 mg/L (≈ 67.1 µM) | 16 mg/L (≈ 33.6 µM)
8 | Cc1ccc(S(=O)(=O)NC(=O)Nc2ccccc2C(=O)/C=C/c2ccc(Cl)cc2)cc1 | 32 mg/L (≈ 70.3 µM) | 64 mg/L (≈ 141 µM) | 32 mg/L (≈ 70.3 µM) | 64 mg/L (≈ 141 µM) | 64 mg/L (≈ 141 µM) | 32 mg/L (≈ 70.3 µM) | 64 mg/L (≈ 141 µM) | 6.92 mg/L (≈ 15.2 µM) | 64 mg/L (≈ 141 µM) | 64 mg/L (≈ 141 µM) | 32 mg/L (≈ 70.3 µM) | 32 mg/L (≈ 70.3 µM) | 64 mg/L (≈ 141 µM)
9 | Cc1ccc(S(=O)(=O)NC(=O)Nc2ccccc2C(=O)/C=C/c2ccncc2)cc1 | 64 mg/L (≈ 152 µM) | 64 mg/L (≈ 152 µM) | 128 mg/L (≈ 304 µM) | 64 mg/L (≈ 152 µM) | 64 mg/L (≈ 152 µM) | 64 mg/L (≈ 152 µM) | 64 mg/L (≈ 152 µM) | 16.8 mg/L (≈ 39.9 µM) | 64 mg/L (≈ 152 µM) | 64 mg/L (≈ 152 µM) | 64 mg/L (≈ 152 µM) | 128 mg/L (≈ 304 µM) | 64 mg/L (≈ 152 µM)
10 | Cc1ccc(S(=O)(=O)NC(=O)Nc2ccccc2C(=O)/C=C/c2ccccc2O)cc1 | 512 mg/L (≈ 1170 µM) | 256 mg/L (≈ 586 µM) | 512 mg/L (≈ 1170 µM) | 256 mg/L (≈ 586 µM) | 256 mg/L (≈ 586 µM) | 512 mg/L (≈ 1170 µM) | 256 mg/L (≈ 586 µM) | 32.3 mg/L (≈ 74.1 µM) | 256 mg/L (≈ 586 µM) | 256 mg/L (≈ 586 µM) | 256 mg/L (≈ 586 µM) | 512 mg/L (≈ 1170 µM) | 256 mg/L (≈ 586 µM)
11 | Cc1ccc(S(=O)(=O)NC(=O)Nc2ccccc2C(=O)/C=C/c2cc(O)ccc2[N+](=O)[O-])cc1 | 16 mg/L (≈ 33.2 µM) | 64 mg/L (≈ 133 µM) | 16 mg/L (≈ 33.2 µM) | 64 mg/L (≈ 133 µM) | 64 mg/L (≈ 133 µM) | 16 mg/L (≈ 33.2 µM) | 64 mg/L (≈ 133 µM) | 18.3 mg/L (≈ 38 µM) | 64 mg/L (≈ 133 µM) | 64 mg/L (≈ 133 µM) | 16 mg/L (≈ 33.2 µM) | 16 mg/L (≈ 33.2 µM) | 32 mg/L (≈ 66.5 µM)
12 | Cc1ccc(S(=O)(=O)NC(=O)Nc2ccccc2C(=O)/C=C/c2c3ccccc3cc3ccccc23)cc1 | 512 mg/L (≈ 983 µM) | 512 mg/L (≈ 983 µM) | 512 mg/L (≈ 983 µM) | 512 mg/L (≈ 983 µM) | 512 mg/L (≈ 983 µM) | 512 mg/L (≈ 983 µM) | 512 mg/L (≈ 983 µM) | 44.3 mg/L (≈ 85.1 µM) | 512 mg/L (≈ 983 µM) | 512 mg/L (≈ 983 µM) | 512 mg/L (≈ 983 µM) | 512 mg/L (≈ 983 µM) | 512 mg/L (≈ 983 µM)
13 | Cc1ccc(S(=O)(=O)NC(=O)Nc2ccccc2C(=O)/C=C/c2ccc(N(C)C)cc2)cc1 | 64 mg/L (≈ 138 µM) | 128 mg/L (≈ 276 µM) | 64 mg/L (≈ 138 µM) | 128 mg/L (≈ 276 µM) | 256 mg/L (≈ 552 µM) | 64 mg/L (≈ 138 µM) | 256 mg/L (≈ 552 µM) | 38.1 mg/L (≈ 82.2 µM) | 256 mg/L (≈ 552 µM) | 128 mg/L (≈ 276 µM) | 64 mg/L (≈ 138 µM) | 64 mg/L (≈ 138 µM) | 128 mg/L (≈ 276 µM)
